One compound from article PMC4266334 (Journal of Medicinal Chemistry, 2014) can be followed below.

Assay [1] concerns triple negative breast MDA-MB-231. Nature of the assay: MTT toxicity assay, MDA-MB-231. Type of assay: cell-based, human. Particulars: read-out: IC50 MDA-MB-231, 24 h incubation, mean ± SD (n = 4).
The next assay relates to leukemia Jurkat-T. Nature of the assay: MTT toxicity assay, Jurkat. Particulars: read-out: IC50 Jurkat, 24 h incubation, mean ± SD (n = 4). Type of assay: cell-based, human. Summed up: (§1)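 Cells were seeded at 5 × 10^4/well for Jurkat or 10^4/well for adherent lines, which attached 24 h. Test compound was added at several concentrations in triplicate for 24 h at 37 °C, 5% CO2, and read by modified MTT reduction.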
(Tetrazolium dyes change colour on reduction, which living cells bring about.)

Assay [2] has as its system human renal proximal tubular cells (RPTC). Nature of the assay: XTT assay for RPTC cells. The class given is cell-based. Particulars: read-out: IC50 RPTC; XTT assay 24 h. Summed up:
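Primary human renal proximal tubular cells were grown in RenaLife medium (0.5% FBS, growth factors) at 37 °C, 5% CO2. They were seeded at 5 × 10^3/well and grown 24 h. Test compound from fresh aqueous stock was given at 0.1–200 μM final for 24 h. XTT absorbance was read at 450 nm and survival calculated against untreated cells. IC50 is mean ± SE of at least two experiments in triplicate.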

For another assay, the system named is plasmid (pBR322) DNA. Nature of the assay: Electrophoresis mobility shift assay. Type of assay: binding. Particulars: 37 °C, 20 h, Tris/HCl buffer, up to drug/DNA ratio 2.0. A digest of the protocol: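 pBR322 DNA (20 μg/mL) in 5 mM Tris/HCl, 50 mM NaClO4, pH 7.39 was incubated with test compound at 0.25–2.0 metal complex:DNA bp. Incubation was 37 °C, 20 h, in the dark, with free DNA and cisplatin-DNA controls. Samples ran on 1% agarose in TAE for 1.5 h at 80 V and were stained 30 min with GelRed.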

A further assay has as its system pancreas MiaPaca2. Description: MTT toxicity assay, MiaPaca2. The class given is cell-based, human. Particulars: read-out: IC50 MiaPaca2, 24 h incubation, mean ± SD (n = 4). Summed up: as §1
The subject of another assay is lung A549. Nature of the assay: MTT toxicity assay, A549. The class given is cell-based, human. Particulars: read-out: IC50 A549, 24 h incubation, mean ± SD (n = 4). A digest of the protocol:
(§2)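 Adherent cells (10^4/well) attached for 24 h, then test compound was added at several concentrations in triplicate for 24 h at 37 °C, 5% CO2. Proliferation was read by a modified MTT-reduction method.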

The subject of a further assay is prostate DU-145. Description: MTT toxicity assay, DU-145. The class given is cell-based, human. Particulars: read-out: IC50 DU-145, 24 h incubation, mean ± SD (n = 4). A digest of the protocol:
as §1

In assay [3] the test system is nontumorigenic human embryonic kidney cells HEK293T. Nature of the assay: MTT toxicity assay, HEK-293T. The class given is cell-based. Particulars: read-out: IC50 HEK-293T, 24 h incubation, mean ± SD (n = 4). Summed up: as §2

The IC50 is the point on the concentration scale where inhibition reaches its midpoint. With `N.N.[Cl][Pt][Cl]` [cisplatin], the IC50 was 131 ± 18 µM in assay [1]; 10.8 ± 1.2 µM with leukemia Jurkat-T; 46.4 ± 2.46 µM in assay [2]; 76.5 ± 7.4 µM in the assay on pancreas MiaPaca2; 114 ± 9.1 µM in the assay on lung A549; 112 ± 33 µM in the assay on prostate DU-145. Also, the IC50 in assay [3] was found to be 69 ± 6.7 µM. Besides, the “effect on electrophoretic mobility of plasmid pBR322” value in the assay on plasmid (pBR322) DNA was “both increase and decrease the mobility of the OC and the CCC forms”.
